Consider ten molecules from ChEMBL document CHEMBL3397000, “Rapid synthesis of 4-arylchromenes from ortho-substituted alkynols: A versatile access to restricted isocombretastatin A-4 analogues as antitumor agents” (Eur J Med Chem, 2015).

A short description of test [1]: Cytotoxicity against human HCT116 cells at 10 uM after 72 hrs by CellTitre-Blue assay. In kind it is functional. The following applies: HCT-116, 72 h.
For test [2], the species on record is Ovis aries. The test is described as follows: Inhibition of sheep brain tubulin polymerization at 10 uM by DAPI staining-based fluorescence assay.
Test [3] in a line: Cytotoxicity against human HCT116 cells after 72 hrs by CellTitre-Blue assay. It is filed as functional. As to conditions: HCT-116, 72 h.
Test [4] is described as follows: Inhibition of sheep brain tubulin polymerization by DAPI staining-based fluorescence assay. On the set-up: species or system Ovis aries. The method in brief:
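Tubulin was purified by two assembly–disassembly cycles and held at ~2–3 mg/mL in MES assembly buffer with MgCl₂, EGTA and GTP, pH 6.6. Assembly was followed continuously at 37 °C by DAPI fluorescence. IC50 is the concentration halving the maximum assembly rate versus the no-compound rate; mean of three experiments. Reference agents were run the same day.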

A short description of test [5]: Cytotoxicity against human H1299 cells after 72 hrs by CellTitre-Blue assay. In kind it is functional. The following applies: NCI-H1299, 72 h. An outline of the steps:
(§1)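 ATCC lines grown in DMEM (4.5 g/L glucose) with 10% FCS and 1% glutamine at 37 °C, 5% CO₂. Seeded at 5×10³ cells/well and cultured 24 h. Compound added from DMSO (final <0.1%) for 72 h. Resazurin (CellTiter-Blue) added for 2 h, then fluorescence read at ex 560/em 590 nm. IC50 is the 50% fluorescence drop versus untreated cells, in triplicate.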

Test [6] has as its system MDA-MB-231. The test is described as follows: Cytotoxicity against human MDA-MB-231 cells after 72 hrs by CellTitre-Blue assay. As to conditions: MDA-MB-231, 72 h. It is filed as functional. An outline of the steps: as §1
Test [7] deals with K562. The test is described as follows: Cytotoxicity against human K562 cells after 72 hrs by CellTitre-Blue assay. In kind it is functional. As to conditions: K562, 72 h. The method in brief:
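Cells were kept in RPMI 1640 with 10% FCS and 1% glutamine, humidified, 37 °C, 5% CO₂. Plated at 5×10³ cells/well, grown 24 h, then exposed 72 h to compound delivered in DMSO (below 0.1% final). Viability was read by resazurin reduction over 2 h (fluorescence ex 560, em 590 nm). IC50 is the 50% signal loss relative to untreated wells; triplicate runs.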

`COc1cc(C2=CCOc3cc(CO)ccc32)cc(OC)c1OC` came in with an inhibition at 10 µM in test [1] of less than 10%. In test [2], this molecule gave an inhibition of less than 10%.

In the case of `COc1ccc2c(c1N)OCCC2c1cc(OC)c(OC)c(OC)c1` (stereo not drawn), the concentration for 50% growth inhibition (GI50) in test [3] came out at 50 nM; in test [5] it was 60 nM; in test [6], 65 nM; in test [7], 70 nM. For the same molecule, in test [4], 4100 nM corresponded to half-maximal inhibition (IC50).

With `C=C(c1ccc(OC)c(O)c1)c1cc(OC)c(OC)c(OC)c1`, the GI50 is 2.2 nM in test [3], 5 nM in test [5], 4.1 nM in test [6] and 5.2 nM in test [7]. The concentration for half-maximal inhibition (IC50) in test [4] was 2200 nM.

Turning to `COc1cc(C2=CCOc3cc(F)ccc32)cc(OC)c1OC`, the inhibition at 10 µM in test [1] is less than 10%. In test [2], this molecule registered an inhibition of less than 10%.

For the molecule `COc1ccc2c(c1N)OCC=C2c1cc(OC)c(OC)c(OC)c1`, the concentration for 50% growth inhibition (GI50) worked out at 50 nM in test [3], 60 nM in test [5], 65 nM in test [6] and 60 nM in test [7]. For the same molecule, half-maximal inhibition in test [4] (IC50) was put at 5000 nM.

`COc1ccc(/C=C\c2cc(OC)c(OC)c(OC)c2)cc1O` [COMBRETASTATIN A4]: the GI50 in test [3] is 2.1 nM; in test [5], 5.1 nM; in test [6] it was 3.2 nM; in test [7], 4.3 nM. The molecule also had an IC50 in test [4] of 1400 nM.

In the case of `COc1ccc2c(c1O)OCCC2c1cc(OC)c(OC)c(OC)c1` (stereo not drawn), the 50% growth inhibitory concentration (GI50) in test [3] came out at 75 nM; in test [5], 80 nM; in test [6], 60 nM; in test [7], 75 nM. Besides, the IC50 in test [4] is 6200 nM.

Molecule `COc1ccc2c(c1Br)OCC=C2c1cc(OC)c(OC)c(OC)c1` showed a GI50 in test [3] of 300 nM. The molecule also showed an inhibition in test [2] of less than 10%.

In test [3], `COc1cc(C2=CCOc3ccc(-c4ccccc4)cc32)cc(OC)c1OC` displayed a GI50 of 400 nM. For the same molecule, the inhibition in test [2] is less than 10%.

Regarding `COc1ccc2c(c1O)OCC=C2c1cc(OC)c(OC)c(OC)c1`, the GI50 came out at 10 nM in test [3], 15 nM in test [5], 25 nM in test [6] and 32 nM in test [7]. Further, half-maximal inhibition in test [4] (IC50) was put at 3700 nM.

What is called inhibition is the share of the control response that was lost under treatment. What is called GI50 is the concentration giving 50% growth inhibition. In general, IC50 refers to the point on the concentration scale where inhibition reaches its midpoint.
